Measured values gathered from unrelated publications.
Compare with care: the assays were run in different laboratories.
Target: Fibroblast growth factor receptor 2 (FGFR2, Homo sapiens, UniProt P21802)

| SMILES | test | setting | endpoint | value |
| --- | --- | --- | --- | --- |
| COCc1c(-c2cc3cc(C)cc(OC)c3s2)c2c(N)ncnn2c1CN1CCNC(=O)C1 | cell-free assay, competition with immobilised ligand | 1 µM | inhibition | 99.8% |
| N#CC1(c2ccccn2)CCN(Cc2cc(C(=O)O)c(=O)n3ccccc23)CC1 | cell-free assay, competition with immobilised ligand | 1 µM | remaining binding | 100% |
| Cc1nn(C)cc1-c1nc2c(N3CCN(Cc4ccc(Cl)cc4)CC3)c(Cl)cnc2[nH]1 | binding, competition with immobilised ligand | 1 µM | remaining binding | 45% |
| Cn1cc(-c2cccc(N3CCc4c(sc5c4CC(C)(C)C5)C3=O)c2CO)cc(Nc2ccncn2)c1=O | enzyme activity, inhibitor | 1 µM | inhibition | 14% |
| C#Cc1n[nH]c2c(-c3cn([C@@H](C)c4ccccn4)c(=O)[nH]c3=O)cc(F)cc12 | enzyme activity, inhibitor | 0.1 µM | inhibition | 4.2% |
| CC(C)(C)c1cc(C=C(C#N)C#N)cc(Br)c1O | enzyme activity, inhibitor | 0.5 µM | remaining activity | 96.4% |
| C#Cc1n[nH]c2c(-c3cn([C@@H](C)c4ccccc4)c(=O)[nH]c3=O)cc(F)cc12 | enzyme activity, inhibitor | 0.1 µM | inhibition | 1.6% |
| Cn1cc(-c2cc(F)cc(N3CCn4c(cc5c4CCCC5)C3=O)c2CO)cc(Nc2ccc(N3CCN(C4COC4)CC3)cn2)c1=O | enzyme activity, inhibitor | 0.1 µM | inhibition | 15% |
| O=c1[nH]c2ccccc2n1C1CCN(Cc2ccc(-c3[nH]c4cc5ncnc5cc4nc3-c3ccccc3)cc2)CC1 | cell-free assay | 0.5 µM | remaining signal | 94.2% |
| Cn1cncc1[C@](O)(COc1ccc(C#N)cc1-c1ccc(OC(F)(F)F)cc1)c1ccc(C#N)cc1 | cell-free assay, competition with immobilised ligand | 1 µM | remaining binding | 86% |
| COc1ncccc1-c1cnn2ccc(N3CCN(C(=O)OC(C)C)CC3)nc12 | binding, competition with immobilised ligand | 1 µM | remaining binding | 82% |
| Nc1ncc(-c2nc(N3CCOCC3)nc(N3CCOCC3)n2)c(C(F)F)n1 | cell-free assay, competition with immobilised ligand | 10 µM | remaining binding | 90% |
